Results reported in ChEMBL document CHEMBL1151705, “Novel azalides derived from 16-membered macrolides. Part II: Isolation of the linear 9-formylcarboxylic acid and its sequential macrocyclization with an amino alcohol or an azidoamine” (2008).
Values after ≈ are worked out from the molar mass of the structure shown.

Key:
Format in all cases: functional
Streptococcus pneumoniae [1] = experiment: Antimicrobial activity against Streptococcus pneumoniae 8 expressing inducible ermB after 20 hrs by agar dilution method; conditions: Streptococcus pneumoniae, 20 h; read-out: MIC
Method in brief: (§1)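 Streptococci, H. influenzae and M. catarrhalis were precultured on blood agar plates. Suspensions of about 10⁶ CFU/ml were inoculated onto sensitivity disk agar supplemented with 5% horse blood and incubated at 37 °C for 20 h. MIC was read as the lowest drug concentration with no visible growth.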

Streptococcus pneumoniae [2] = experiment: Antimicrobial activity against Streptococcus pneumoniae 9 expressing mefA after 20 hrs by agar dilution method; conditions: Streptococcus pneumoniae, 20 h; read-out: MIC; method in brief: as §1
Streptococcus pneumoniae [3] = experiment: Antimicrobial activity against Streptococcus pneumoniae 10 expressing mefA after 20 hrs by agar dilution method; conditions: Streptococcus pneumoniae, 20 h; read-out: MIC; method in brief: as §1
Streptococcus pyogenes [4] = experiment: Antimicrobial activity against drug-susceptible Streptococcus pyogenes 1 after 20 hrs by agar dilution method; conditions: Streptococcus pyogenes, 20 h; read-out: MIC; method in brief: as §1
Streptococcus pyogenes [5] = experiment: Antimicrobial activity against Streptococcus pyogenes 2 constitutively expressing ermB after 20 hrs by agar dilution method; method in brief: as §1
Streptococcus pyogenes [6] = experiment: Antimicrobial activity against Streptococcus pyogenes 3 expressing mefA after 20 hrs by agar dilution method; conditions: Streptococcus pyogenes, 20 h; read-out: MIC; method in brief: as §1
Moraxella catarrhalis [7] = experiment: Antimicrobial activity against drug-susceptible Moraxella catarrhalis 1 after 20 hrs by agar dilution method; conditions: Moraxella catarrhalis, 20 h; read-out: MIC; method in brief: as §1
Moraxella catarrhalis [8] = experiment: Antimicrobial activity against drug-susceptible Moraxella catarrhalis 2 after 20 hrs by agar dilution method; conditions: Moraxella catarrhalis, 20 h; read-out: MIC; method in brief: as §1
Haemophilus influenzae [9] = experiment: Antimicrobial activity against drug-susceptible Haemophilus influenzae 1 after 20 hrs by agar dilution method; conditions: Haemophilus influenzae, 20 h; read-out: MIC; method in brief: as §1
Haemophilus influenzae [10] = experiment: Antimicrobial activity against drug-susceptible Haemophilus influenzae 2 after 20 hrs by agar dilution method; conditions: Haemophilus influenzae, 20 h; read-out: MIC; method in brief: as §1
Haemophilus influenzae [11] = experiment: Antimicrobial activity against drug-susceptible Haemophilus influenzae 3 after 20 hrs by agar dilution method; conditions: Haemophilus influenzae, 20 h; read-out: MIC; method in brief: as §1
Haemophilus influenzae [12] = experiment: Antimicrobial activity against drug-susceptible Haemophilus influenzae 4 after 20 hrs by agar dilution method; conditions: Haemophilus influenzae, 20 h; read-out: MIC; method in brief: as §1
Staphylococcus aureus [13] = experiment: Antimicrobial activity against drug-susceptible Staphylococcus aureus 209P JC-1 after 20 hrs by agar dilution method; conditions: Staphylococcus aureus, 209P, 20 h; read-out: MIC
Method in brief: (§2)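 Agar dilution MIC. S. aureus seed culture was grown in sensitivity test broth. Cell suspension (about 10⁶ CFU/ml) was inoculated onto sensitivity disk agar with 5% horse blood and incubated at 37 °C for 20 h. MIC was the lowest drug concentration that prevented visible growth.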

Staphylococcus aureus [14] = experiment: Antimicrobial activity against drug-susceptible Staphylococcus aureus 2 after 20 hrs by agar dilution method; conditions: Staphylococcus aureus, 20 h; read-out: MIC; method in brief: as §2
Staphylococcus aureus [15] = experiment: Antimicrobial activity against drug-susceptible Staphylococcus aureus 3 after 20 hrs by agar dilution method; conditions: Staphylococcus aureus, 20 h; read-out: MIC; method in brief: as §2
Staphylococcus aureus [16] = experiment: Antimicrobial activity against Staphylococcus aureus 4 constitutively expressing ermA after 20 hrs by agar dilution method; method in brief: as §2
Staphylococcus aureus [17] = experiment: Antimicrobial activity against Staphylococcus aureus 5 expressing inducible ermB after 20 hrs by agar dilution method; conditions: Staphylococcus aureus, 20 h; read-out: MIC; method in brief: as §2
Streptococcus pneumoniae [18] = experiment: Antimicrobial activity against drug-susceptible Streptococcus pneumoniae DP1 Type1 after 20 hrs by agar dilution method; conditions: Streptococcus pneumoniae, 20 h; read-out: MIC; method in brief: as §1
Streptococcus pneumoniae [19] = experiment: Antimicrobial activity against drug-susceptible Streptococcus pneumoniae 2 after 20 hrs by agar dilution method; conditions: Streptococcus pneumoniae, 20 h; read-out: MIC; method in brief: as §1
Streptococcus pneumoniae [20] = experiment: Antimicrobial activity against drug-susceptible Streptococcus pneumoniae 3 after 20 hrs by agar dilution method; conditions: Streptococcus pneumoniae, 20 h; read-out: MIC; method in brief: as §1
Streptococcus pneumoniae [21] = experiment: Antimicrobial activity against Streptococcus pneumoniae 4 constitutively expressing ermB after 20 hrs by agar dilution method; conditions: Streptococcus pneumoniae, 20 h; read-out: MIC; method in brief: as §1
Streptococcus pneumoniae [22] = experiment: Antimicrobial activity against Streptococcus pneumoniae 5 constitutively expressing ermB/mefA after 20 hrs by agar dilution method; conditions: Streptococcus pneumoniae, 20 h; read-out: MIC; method in brief: as §1
Streptococcus pneumoniae [23] = experiment: Antimicrobial activity against Streptococcus pneumoniae 6 constitutively expressing ermB after 20 hrs by agar dilution method; conditions: Streptococcus pneumoniae, 20 h; read-out: MIC; method in brief: as §1
Streptococcus pneumoniae [24] = experiment: Antimicrobial activity against Streptococcus pneumoniae 7 expressing inducible ermB after 20 hrs by agar dilution method; conditions: Streptococcus pneumoniae, 20 h; read-out: MIC; method in brief: as §1
Staphylococcus aureus [25] = experiment: Antimicrobial activity against Staphylococcus aureus 6 expressing inducible ermB after 20 hrs by agar dilution method; method in brief: as §2

Row | SMILES | MIC (Streptococcus pneumoniae [1]) [µg/mL] | MIC (Streptococcus pneumoniae [2]) [µg/mL] | MIC (Streptococcus pneumoniae [3]) [µg/mL] | MIC (Streptococcus pyogenes [4]) [µg/mL] | MIC (Streptococcus pyogenes [5]) [µg/mL] | MIC (Streptococcus pyogenes [6]) [µg/mL] | MIC (Moraxella catarrhalis [7]) [µg/mL] | MIC (Moraxella catarrhalis [8]) [µg/mL] | MIC (Haemophilus influenzae [9]) [µg/mL] | MIC (Haemophilus influenzae [10]) [µg/mL] | MIC (Haemophilus influenzae [11]) [µg/mL] | MIC (Haemophilus influenzae [12]) [µg/mL] | MIC (Staphylococcus aureus [13]) [µg/mL] | MIC (Staphylococcus aureus [14]) [µg/mL] | MIC (Staphylococcus aureus [15]) [µg/mL] | MIC (Staphylococcus aureus [16]) [µg/mL] | MIC (Staphylococcus aureus [17]) [µg/mL] | MIC (Streptococcus pneumoniae [18]) [µg/mL] | MIC (Streptococcus pneumoniae [19]) [µg/mL] | MIC (Streptococcus pneumoniae [20]) [µg/mL] | other results
1 | CCOC(=O)[C@H]1[C@H](C)O[C@@H](O[C@H]2[C@H](N(C)C)[C@@H](O)[C@H](O[C@H]3[C@@H](CC=O)C[C@@H](C)[C@@H](O)CN(C)CCC[C@H](CCCc4ccnc5ccccc45)OC(=O)C[C@@H](OC(=O)CC)[C@@H]3OC)O[C@@H]2C)C[C@@]1(C)O | 8 (≈ 8.1 µM) | 0.06 (≈ 0.0607 µM) | 0.06 (≈ 0.0607 µM) | 0.06 (≈ 0.0607 µM) | > 128 | 0.5 (≈ 0.506 µM) | 2 (≈ 2.02 µM) | 2 (≈ 2.02 µM) | 32 (≈ 32.4 µM) | 4 (≈ 4.05 µM) | 16 (≈ 16.2 µM) | 16 (≈ 16.2 µM) | 0.5 (≈ 0.506 µM) | 1 (≈ 1.01 µM) | 0.25 (≈ 0.253 µM) | > 128 | 0.5 (≈ 0.506 µM) | 0.03 (≈ 0.0304 µM) | 0.06 (≈ 0.0607 µM) | 0.06 (≈ 0.0607 µM) | MIC (Streptococcus pneumoniae [21]): > 128 µg/mL; MIC (Streptococcus pneumoniae [22]): > 128 µg/mL; MIC (Streptococcus pneumoniae [23]): > 128 µg/mL; MIC (Streptococcus pneumoniae [24]): 8 µg/mL (≈ 8.1 µM); MIC (Staphylococcus aureus [25]): 0.5 µg/mL (≈ 0.506 µM)
2 | CCOC(=O)[C@H]1[C@H](C)O[C@@H](O[C@H]2[C@H](N(C)C)[C@@H](O)[C@H](O[C@H]3[C@@H](CC=O)C[C@@H](C)[C@@H](O)CN(C)CCC[C@H](C/C=C/c4ccccc4)OC(=O)C[C@@H](OC(=O)CC)[C@@H]3OC)O[C@@H]2C)C[C@@]1(C)O | 4 (≈ 4.28 µM) | 0.06 (≈ 0.0642 µM) | 0.06 (≈ 0.0642 µM) | 0.13 (≈ 0.139 µM) | > 128 | 0.5 (≈ 0.535 µM) | 1 (≈ 1.07 µM) | 1 (≈ 1.07 µM) | 64 (≈ 68.4 µM) | 8 (≈ 8.55 µM) | 16 (≈ 17.1 µM) | 8 (≈ 8.55 µM) | 0.5 (≈ 0.535 µM) | 1 (≈ 1.07 µM) | 0.25 (≈ 0.267 µM) | > 128 | 0.25 (≈ 0.267 µM) | 0.03 (≈ 0.0321 µM) | 0.06 (≈ 0.0642 µM) | 0.06 (≈ 0.0642 µM) | MIC (Streptococcus pneumoniae [21]): 128 µg/mL (≈ 137 µM); MIC (Streptococcus pneumoniae [22]): > 128 µg/mL; MIC (Streptococcus pneumoniae [23]): > 128 µg/mL; MIC (Streptococcus pneumoniae [24]): 2 µg/mL (≈ 2.14 µM); MIC (Staphylococcus aureus [25]): 0.5 µg/mL (≈ 0.535 µM)
3 | CCOC(=O)[C@H]1[C@H](C)O[C@@H](O[C@H]2[C@H](N(C)C)[C@@H](O)[C@H](O[C@H]3[C@@H](CC=O)C[C@@H](C)[C@@H](O)CN(C)CCC[C@@H](C/C=C/c4ccnc5ccccc45)OC(=O)C[C@@H](OC(=O)CC)[C@@H]3OC)O[C@@H]2C)C[C@@]1(C)O | 32 (≈ 32.4 µM) | 0.13 (≈ 0.132 µM) | 0.13 (≈ 0.132 µM) | 0.25 (≈ 0.253 µM) | > 128 | 0.5 (≈ 0.507 µM) | 2 (≈ 2.03 µM) | 4 (≈ 4.06 µM) | 64 (≈ 64.9 µM) | 8 (≈ 8.11 µM) | 16 (≈ 16.2 µM) | 16 (≈ 16.2 µM) | 0.5 (≈ 0.507 µM) | 1 (≈ 1.01 µM) | 0.25 (≈ 0.253 µM) | > 128 | 0.25 (≈ 0.253 µM) | 0.13 (≈ 0.132 µM) | 0.13 (≈ 0.132 µM) | 0.06 (≈ 0.0608 µM) | MIC (Streptococcus pneumoniae [21]): > 128 µg/mL; MIC (Streptococcus pneumoniae [22]): > 128 µg/mL; MIC (Streptococcus pneumoniae [23]): > 128 µg/mL; MIC (Streptococcus pneumoniae [24]): 32 µg/mL (≈ 32.4 µM); MIC (Staphylococcus aureus [25]): 0.5 µg/mL (≈ 0.507 µM)
